This is an account of results in ChEMBL document CHEMBL2331535, “Discovery and Biological Profiling of Potent and Selective mTOR Inhibitor GDC-0349” (ACS Med Chem Lett, 2013).

Active and inactive are the calls of the source. No cut-off for these calls is given here.

For data set [1], the system named is PC-3. Nature of the data set: Antiproliferative activity against PTEN-null human PC3 cells. The class given is functional, cell-based. In a few lines: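 PC3 prostate cancer cells (PTEN loss, PI3K-AKT-mTOR pathway activated) used for the antiproliferation assay. Activity is expressed as EC50 in nM.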
Data set [2] has as its system A549. In words: Antitumor activity against KRas mutant, LKB1 deficient human A549 cells xenografted in mouse assessed as tumor growth inhibition at 5 to 30 mg/kg, po qd. It counts as functional, organism-based. For orientation: Xenograft models place foreign cells or tissue in a host animal.
The test system of data set [3] is A549. Nature of the data set: Antitumor activity against KRas mutant, LKB1 deficient human A549 cells xenografted in po dosed mouse assessed as delay in tumor growth administered qd in presence of MEK inhibitor, GDC-0973. The class given is functional, organism-based.
The test system of data set [4] is Mus musculus. In words: Toxicity in po dosed mouse xenografted with KRas mutant, LKB1 deficient human A549 cells assessed as body weight changes administered qd in presence of MEK inhibitor, GDC-0973. As to conditions: in vivo. It counts as organism-based.
The target in the next data set is Cytochrome P450 3A4 (Homo sapiens, UniProt P08684). In words: Time-dependent inhibition of CYP3A4 in human liver microsome using midazolam as substrate by TDI shift assay. It counts as ADME, microsomes. In a few lines: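 CYP3A4 time-dependent inhibition shift assay in human liver microsomes with NADPH cofactor and midazolam as probe substrate. The compound was preincubated for 30 min and compared with no preincubation. A left shift of the CYP activity curve after preincubation designates the compound TDI positive.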
Chain of Cytochrome P450 3A4 (P08684 whole entry): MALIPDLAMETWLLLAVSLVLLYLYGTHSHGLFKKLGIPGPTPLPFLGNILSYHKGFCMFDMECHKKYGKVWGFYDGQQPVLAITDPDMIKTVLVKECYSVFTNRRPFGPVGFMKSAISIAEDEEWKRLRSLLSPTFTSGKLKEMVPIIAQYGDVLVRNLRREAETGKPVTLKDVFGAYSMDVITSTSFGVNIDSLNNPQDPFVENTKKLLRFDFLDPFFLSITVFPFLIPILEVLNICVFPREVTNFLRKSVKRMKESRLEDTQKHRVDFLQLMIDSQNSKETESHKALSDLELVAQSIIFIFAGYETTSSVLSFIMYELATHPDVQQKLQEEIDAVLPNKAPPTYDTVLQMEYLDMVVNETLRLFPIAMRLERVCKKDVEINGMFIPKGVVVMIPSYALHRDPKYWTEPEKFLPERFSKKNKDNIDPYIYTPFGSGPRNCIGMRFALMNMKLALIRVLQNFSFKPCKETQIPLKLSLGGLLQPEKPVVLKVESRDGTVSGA

Data set [5] concerns Plasma. Nature of the data set: Free plasma clearance in mouse. The class given is ADME, cell-free.
Data set [6] deals with Plasma. Nature of the data set: Free plasma clearance in rat. It counts as ADME, cell-free.
The nature of data set [7]: Dissociation constant, pKa of the compound. It counts as physicochemical.
Data set [8] in a line: In vivo clearance in mouse. It counts as ADME, organism-based.
Data set [9] concerns Mus musculus. Nature of the data set: Toxicity in NCR nude mouse xenografted with human PI3K-mutant MCF7-neo/Her2 cells assessed as body weight changes up to 80 mg/kg, po qd for 14-21 days. It counts as organism-based. More on the design: dose 80 mg/kg, route oral. As to conditions: in vivo. Summed up:
(§1)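 MCF7-neo/Her2 (PI3K-mutant) breast cancer xenografts in athymic mice. Compound given orally once daily at 10, 20, 30, 40, 50, 60, 70 and 80 mg/kg QD, with a vehicle group (0 mg/kg). Tumor growth inhibition was tracked, and body weight change was monitored up to the highest dose.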

Data set [10] in a line: Antitumor activity against PI3K-mutant human MCF7-neo/Her2 cells xenografted in po dosed NCR nude mouse assessed as tumor growth inhibition at maximum tolerated dose administered qd for 14-21 days. The class given is functional. Summed up:
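Athymic mice bearing MCF7-neo/Her2 breast tumour xenografts (PI3K-mutant) were given the drug orally once daily at 10, 20, 30, 40, 50, 60, 70 or 80 mg/kg, with a vehicle (0 mg/kg) group. Read-out was tumour growth inhibition across the dose range, with body weight change also tracked.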

For data set [11], the system named is Homo sapiens. Nature of the data set: Antitumor activity against PI3K-mutant human MCF7-neo/Her2 cells xenografted in po dosed NCR nude mouse assessed as tumor growth inhibition administered qd for 14-21 days. It counts as functional, organism-based. In a few lines:
as §1

For data set [12], the system named is Homo sapiens. In words: Antitumor activity against PI3K-mutant human MCF7-neo/Her2 cells xenografted in po dosed NCR nude mouse assessed as tumor growth inhibition administered once daily for 14-21 days.
In data set [13] the test system is Homo sapiens. Nature of the data set: Decrease in phosphorylation of Akt at Ser473 in PI3K-mutant human MCF7-neo/Her2 cells xenografted in NCR nude mouse at 25 to 100 mg/kg, po. It counts as functional, organism-based.
For data set [14], the system named is PC-3. In words: Antitumor activity against PTEN-null human PC3 cells xenografted in po dosed NCR nude mouse assessed as tumor growth inhibition administered qd for 14-21 days. The class given is functional, organism-based.
The test system of data set [15] is Homo sapiens. In words: Decrease in phosphorylated 4-EBP1 level in PI3K-mutant human MCF7-neo/Her2 cells xenografted in NCR nude mouse at 25 to 100 mg/kg, po. It counts as functional, organism-based.
In the next data set the test system is 786-0. In words: Antitumor activity against VHL mutant human 786-0 cells xenografted in po dosed nu/nu mouse assessed as tumor growth inhibition administered qd for 14-21 days. It counts as functional, organism-based.

As a reminder, the EC50 is the concentration needed to bring the measured effect to its halfway point. Read a low EC50 as greater potency. The molecule `C[C@H]1COCCN1c1nc(-c2ccc(Nc3nn(C)c(=O)[nH]3)cc2)nc2c1CCN(c1ncccn1)C2` gave an EC50 in the data set with PC-3 [1] of 139 nM.

`CS(=O)(=O)N1CCN(Cc2cc3nc(-c4cccc5[nH]ncc45)nc(N4CCOCC4)c3s2)CC1` [PICTILISIB]: the TGI result in the data set with A549 [2] and in the data set with A549 [3] was “Active” each time. For the same molecule, the Activity entry in the data set with Mus musculus [4] is “Non-toxic”.

The molecule `CCNc1c(Nc2ccc(-c3nc4c(c(N5CCOC[C@@H]5C)n3)CCN(c3ncccn3)C4)cc2)c(=O)c1=O` showed an EC50 in the data set on PC-3 [1] of 667 nM. That is a sub-micromolar value.

In the case of `O=c1cccc(Nc2ccc(-c3nc4c(c(N5CCOCC5)n3)CCN(c3ncccn3)C4)cc2)[nH]1`, in the data set with PC-3 [1], the EC50 turned out to be 1300 nM. This EC50 lies about 1.9-fold higher than the previous one.

In the data set on PC-3 [1], `O=C(NCCF)Nc1ccc(-c2nc3c(c(N4CCOCC4)n2)CCN(c2ncccn2)C3)cc1` yielded an EC50 of 58 nM.

As usually defined, the IC50 is the point on the concentration scale where inhibition reaches its midpoint. For `CCNC(=O)Nc1ccc(-c2nc3c(c(N4CCOC[C@@H]4C)n2)CCN(c2cc(C)ncn2)C3)cc1`, the IC50 on Cytochrome P450 3A4 turned out to be 8400 nM.

As a reminder, the pKa is the negative logarithm of the acid dissociation constant. A high value points to a group that holds its proton tightly. Take `CCNC(=O)Nc1ccc(-c2nc3c(c(N4CCOC[C@@H]4C)n2)CCN(C2COC2)C3)cc1` [RG-7603]: the CL free in the data set on Plasma [5] was 100 mL/min/kg; in the data set on Plasma [6] it was 171 mL/min/kg. Besides, the Activity result with Mus musculus [4] is given as “Non-toxic”. The molecule further showed a pKa in [7] of 5.

Take `CCNC(=O)Nc1ccc(-c2nc3c(c(N4CCOC[C@@H]4C)n2)CCN(c2ccnc(C)n2)C3)cc1`: the IC50 on Cytochrome P450 3A4 came out at 3300 nM.

Usually clearance stands for a measure of how efficiently the substance is removed, as volume per time. In turn, `C[C@H]1COCCN1c1nc(-c2ccc(Nc3nccc(=O)[nH]3)cc2)nc2c1CCN(c1ncccn1)C2` registered a clearance in data set [8] of 78 mL/min/kg. For the same molecule, in the data set on PC-3 [1], the EC50 was determined as 25 nM.

For the molecule `CCNC(=O)Nc1ccc(-c2nc3c(c(N4CCOC[C@@H]4C)n2)CCN(C2COC2)C3)cc1.CS(=O)(=O)O`, the Activity in the data set with Mus musculus [9] is less than 10%. The TGI in data set [10] is 99%.

Regarding `CCNC(=O)Nc1ccc(-c2nc3c(c(N4CCOCC4)n2)CCN(c2ncccn2)C3)cc1`, it took 310 nM to reach a half-maximal effect with PC-3 [1] (EC50).

For `CCNC(=O)Nc1ccc(-c2nc3c(c(N4CCOC[C@@H]4C)n2)CCN(c2nccn2C)C3)cc1`, the IC50 on Cytochrome P450 3A4 was greater than 10000 nM.

With `CCNC(=O)Nc1ccc(-c2nc3c(c(N4CCOC[C@@H]4C)n2)CCN(c2ncccn2)C3)cc1`, the CL free is 1818 mL/min/kg in the data set with Plasma [5] and 1538 mL/min/kg with Plasma [6]. Moreover, the EC50 in the data set on PC-3 [1] came out at 147 nM.

Take `CCNC(=O)Nc1ccc(-c2nc3c(c(N4CCOC[C@@H]4C)n2)CCN(C2COC2)C3)cc1`: in the data set on Homo sapiens [11], the inhibition result is “Dose-dependent effect”. Besides, the TGI entry in the data set on Homo sapiens [12], in the data set with A549 [2], in the data set on A549 [3], in the data set on PC-3 [14] and with 786-0 was “Active” each time. Besides, the inhibition entry in the data set on Homo sapiens [13] and with Homo sapiens [15] was “Active” each time.

Turning to `CCNC(=O)Nc1ccc(-c2nc3c(c(N4CCOC[C@@H]4C)n2)CCN(c2ncc(F)cn2)C3)cc1`, the IC50 at Cytochrome P450 3A4 stood at 1400 nM.

Turning to `CCNC(=O)Nc1ccc(-c2nc3c(c(N4CCOC[C@@H]4C)n2)CCN(C(C)C)C3)cc1`, on Cytochrome P450 3A4, the IC50 is greater than 10000 nM. In addition, the pKa in data set [7] was 7.6.
